In ChEMBL document CHEMBL5329167, “Design, synthesis and evaluation of halogenated phenazine antibacterial prodrugs targeting nitroreductase enzymes for activation” (RSC Med Chem, 2023):
Converted amounts (≈) assume the structure as drawn. The source made the active and inactive calls. No cut-off for these calls is given here.

Assays:
[1] = test system: Staphylococcus aureus; assay: Antibacterial activity against Staphylococcus aureus clinical isolate 147 assessed as bacterial growth inhibition incubated for 16 hrs by CLSI based broth microdilution method; format: functional
[2] = test system: Staphylococcus aureus; assay: Antibacterial activity against Staphylococcus aureus clinical isolate 138 assessed as bacterial growth inhibition incubated for 16 hrs by CLSI based broth microdilution method; format: functional
[3] = test system: Staphylococcus aureus; assay: Antibacterial activity against Staphylococcus aureus clinical isolate 156 assessed as bacterial growth inhibition incubated for 16 hrs by CLSI based broth microdilution method; format: functional
[4] = test system: Staphylococcus epidermidis; assay: Antibacterial activity against Staphylococcus epidermidis clinical isolate CL-1 assessed as bacterial growth inhibition incubated for 16 hrs by CLSI based broth microdilution method; format: functional
[5] = test system: Staphylococcus aureus; assay: Antibacterial activity against Staphylococcus aureus clinical isolate 129 assessed as bacterial growth inhibition incubated for 16 hrs by CLSI based broth microdilution method; format: functional
[6] = test system: Staphylococcus aureus; assay: Antibacterial activity against methicillin-resistant Staphylococcus aureus clinical isolate 1 assessed as bacterial growth inhibition incubated for 16 hrs by CLSI based broth microdilution method; format: functional
[7] = test system: Staphylococcus aureus; assay: Antibacterial activity against methicillin-resistant Staphylococcus aureus clinical isolate 2 assessed as bacterial growth inhibition incubated for 16 hrs by CLSI based broth microdilution method; format: functional
[8] = test system: Staphylococcus aureus; assay: Antibacterial activity against methicillin-resistant Staphylococcus aureus 1707 assessed as bacterial growth inhibition incubated for 16 hrs by CLSI based broth microdilution method; format: functional
Method in brief: (§1)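 Broth microdilution per CLSI in LB, eleven two-fold serial dilutions spanning 0.10 to 100 µM. Inoculum ~10⁵ cells/well from fresh log-phase culture (OD₆₀₀ 0.6–0.8). MIC taken as lowest concentration preventing growth after 16 h at 37 °C, read by OD₆₀₀ turbidity. DMSO vehicle control, top 0.5% v/v. At least three independent experiments.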

[9] = test system: Staphylococcus aureus; assay: Antibacterial activity against methicillin-resistant Staphylococcus aureus 1707 assessed as zone of inhibition at 10 mM incubated for 16 hrs by agar diffusion assay; format: functional
Method in brief: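 Modified Kirby-Bauer disk diffusion. 100 µL MRSA 1707 inoculum (OD₆₀₀ 0.7, ~10⁸ CFU) spread on LB agar and left 30 min. 10 µL of 10 mM DMSO compound solution then pipetted onto the plate. Incubation 16 h at 37 °C; zone of inhibition area (cm²) measured. Three independent experiments.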

[10] = test system: Enterococcus faecalis; assay: Antibacterial activity against Enterococcus faecalis OG1RF assessed as bacterial growth inhibition incubated for 16 hrs by CLSI based broth microdilution method; format: functional
Method in brief: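 Broth microdilution per CLSI in brain-heart infusion: eleven 2-fold dilutions spanning 0.10–100 µM, with DMSO vehicle/negative control topping at 0.5% v/v. Inoculum ~10⁵ cells/well from log-phase culture (OD₆₀₀ 0.6–0.8). 37 °C, 16 h. MIC is the lowest concentration preventing growth, read as OD₆₀₀ turbidity. At least three independent experiments.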

[11] = test system: Enterococcus; assay: Antibacterial activity against vancomycin-resistant Enterococcus 700221 assessed as bacterial growth inhibition incubated for 16 hrs by CLSI based broth microdilution method; format: functional
Method in brief: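 Growth scored by OD₆₀₀ turbidity after 16 h at 37 °C; MIC is the lowest concentration preventing growth. DMSO vehicle control up to 0.5% v/v. Three or more independent experiments.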

[12] = Cytotoxicity against HEK293 cells incubated for 48 hrs by MTT assay; format: toxicity, cell-based; conditions: human
Method in brief: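 HEK-293 cells (10⁴/well) in DMEM with 10% FBS, penicillin/streptomycin, settled overnight at 37 °C, 5% CO₂. Medium replaced with compound at 0.10–100 µM (2-fold steps); DMSO as negative control. After 48 h at 37 °C, MTT (5 mg/mL stock) added for 3 h. Formazan dissolved in DMSO, OD read at 570 nm. Eight replicates per treatment.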

[13] = test system: Staphylococcus epidermidis; assay: Antibacterial activity against Staphylococcus epidermidis 12228 assessed as bacterial growth inhibition incubated for 16 hrs by CLSI based broth microdilution method; format: functional
Method in brief: (§2)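 CLSI broth microdilution in LB: eleven 2-fold serial dilutions, 0.10–100 µM. DMSO vehicle/negative control diluted from 0.5% v/v. Wells seeded with ~10⁵ cells from log-phase culture (OD₆₀₀ 0.6–0.8), held 16 h at 37 °C. MIC taken as the lowest concentration preventing growth by OD₆₀₀ turbidity. Minimum three independent experiments.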

[14] = test system: Staphylococcus aureus; assay: Antibacterial activity against methicillin-resistant Staphylococcus aureus BAA-1707 assessed as bacterial growth inhibition incubated for 16 hrs by CLSI based broth microdilution method; format: functional; method in brief: as §1
[15] = test system: Streptococcus pneumoniae; assay: Antibacterial activity against Streptococcus pneumoniae 6303 assessed as bacterial growth inhibition incubated for 16 hrs by CLSI based broth microdilution method; format: functional; method in brief: as §2
[16] = Hemolytic activity against red blood cells (unknown origin) at 200 uM; format: toxicity, cell-based, Erythrocyte; conditions: read-out: Activity
[17] = test system: Staphylococcus aureus; assay: Antibacterial activity against methicillin-resistant Staphylococcus aureus BAA-44 assessed as bacterial growth inhibition incubated for 16 hrs by CLSI based broth microdilution method; format: functional; method in brief: as §1
[18] = Lipophilicity, LogP of compound in octanol-water mixture incubated for 1 hr by UV-vis spectroscopy; format: physicochemical
Method in brief: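 Shake-flask partition: compound in octanol (1% v/v DMSO) mixed with equal volume water, stirred vigorously, left 1 h at room temperature to separate. Octanol-phase concentration measured by UV-Vis at 370 or 380 nm against a serial-dilution standard curve. Water concentration obtained by mass balance; LogP = log10(Coct/Cw). Acetophenone as positive control. Three independent experiments.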

[19] = test system: Staphylococcus epidermidis; assay: Antibacterial activity against methicillin-resistant Staphylococcus epidermidis 35984 assessed as bacterial growth inhibition incubated for 16 hrs by CLSI based broth microdilution method; format: functional; method in brief: as §1
[20] = Metal chelating activity assessed as formation of phenazine-iron complex measured for 1 to 60 mins by UV-vis spectroscopy; conditions: time 1-60 min
Method in brief: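 Compound from a 10 mM DMSO stock diluted in DMSO in a cuvette, alone or with ammonium iron(II) sulfate hexahydrate (10 mM aqueous stock). Spectra of the compound-only cuvette and the iron-containing cuvette are compared by UV-vis spectrometry to judge phenazine–iron(II) complex formation.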

| SMILES | MIC [1] | MIC [2] | MIC [3] | MIC [4] | MIC [5] | MIC [6] | MIC [7] | MIC [8] | diameter of the inhibition zone (DIZ) [9] | MIC [10] | MIC [11] | CC50 at 48 h [12] | MIC [13] | MIC [14] | MIC [15] | hemolysis at 200 µM [16] | MIC [17] | logP at 1 h [18] | MIC [19] | Activity [20] |
| --- | --- | --- | --- | --- | --- | --- | --- | --- | --- | --- | --- | --- | --- | --- | --- | --- | --- | --- | --- | --- |
| NC[C@H]1O[C@H](O[C@H]2[C@H](O)[C@@H](O[C@H]3O[C@H](CO)[C@@H](O)[C@H](N)[C@H]3O)[C@H](N)C[C@@H]2N)[C@H](N)C[C@@H]1O [TOBRAMYCIN] | 6.25 µM (≈ 2.92 µg/mL) | 12.5 µM (≈ 5.84 µg/mL) | 12.5 µM (≈ 5.84 µg/mL) | 1.56 µM (≈ 0.729 µg/mL) | > 100 µM | 6.25 µM (≈ 2.92 µg/mL) | 6.25 µM (≈ 2.92 µg/mL) |  |  |  |  |  |  |  |  |  |  |  |  |  |
| O=[N+]([O-])c1ccc(CS(=O)(=O)Oc2c(Br)cc(Br)c3nc4ccccc4nc23)cc1 | 6.25 µM (≈ 3.46 µg/mL) | 4.69 µM (≈ 2.59 µg/mL) | 6.25 µM (≈ 3.46 µg/mL) | 6.25 µM (≈ 3.46 µg/mL) | 6.25 µM (≈ 3.46 µg/mL) | 3.13 µM (≈ 1.73 µg/mL) | 2.35 µM (≈ 1.3 µg/mL) | 0.78 µM (≈ 0.431 µg/mL) | 1.13 cm2 | 37.5 µM (≈ 20.7 µg/mL) | 9.38 µM (≈ 5.19 µg/mL) | 51.7 µM | 4.69 µM (≈ 2.59 µg/mL) | 0.78 µM (≈ 0.431 µg/mL) | 4.69 µM (≈ 2.59 µg/mL) | < 1% | 1.56 µM (≈ 0.863 µg/mL) | 0.42 | 4.69 µM (≈ 2.59 µg/mL) | inactive |
| COc1cccc(OC)c1C(=O)N[C@@H]1C(=O)N2[C@@H]1SC(C)(C)[C@@H]2C(=O)O [METHICILLIN] | 6.25 µM (≈ 2.38 µg/mL) | 37.5 µM (≈ 14.3 µg/mL) | 25 µM (≈ 9.51 µg/mL) | 12.5 µM (≈ 4.76 µg/mL) | 37.5 µM (≈ 14.3 µg/mL) | 37.5 µM (≈ 14.3 µg/mL) | > 100 µM |  |  |  |  |  |  |  |  |  |  |  |  |  |
| O=S(=O)(Cc1ccccc1)Oc1c(Br)cc(Br)c2nc3ccccc3nc12 | > 100 µM | > 100 µM | > 100 µM | > 100 µM | > 100 µM |  |  | > 100 µM | 0 cm2 | > 100 µM | > 100 µM | > 100 µM | > 100 µM | > 100 µM | > 100 µM |  | > 100 µM |  | > 100 µM | inactive |
| Oc1c(Br)cc(Br)c2nc3cc(Cl)ccc3nc12 |  |  |  |  |  |  |  | 0.1 µM (≈ 0.0388 µg/mL) | 1.7 cm2 |  |  |  | 0.3 µM (≈ 0.117 µg/mL) | 0.075 µM (≈ 0.0291 µg/mL) | 0.3 µM (≈ 0.117 µg/mL) | < 1% | 0.15 µM (≈ 0.0583 µg/mL) |  |  | Active |
| Oc1c(Br)cc(Br)c2nc3ccccc3nc12 |  |  |  |  |  | 0.78 µM (≈ 0.276 µg/mL) | 1.56 µM (≈ 0.552 µg/mL) |  | 5.08 cm2 | 18.8 µM (≈ 6.66 µg/mL) |  |  | 2.35 µM (≈ 0.832 µg/mL) |  | 1.17 µM (≈ 0.414 µg/mL) | < 1% |  | 0.25 |  | Active |
| O=S(=O)(Cc1ccccc1)Oc1c(Br)cc(Br)c2nc3cc(Cl)ccc3nc12 |  |  |  |  |  |  |  | 3.13 µM (≈ 1.7 µg/mL) | 0 cm2 | > 100 µM | > 100 µM | 30.3 µM | 3.13 µM (≈ 1.7 µg/mL) | 2.35 µM (≈ 1.28 µg/mL) | 1.56 µM (≈ 0.847 µg/mL) |  |  |  |  | inactive |
| CN[C@H](CC(C)C)C(=O)N[C@H]1C(=O)N[C@@H](CC(N)=O)C(=O)N[C@H]2C(=O)N[C@H]3C(=O)N[C@H](C(=O)N[C@H](C(=O)O)c4cc(O)cc(O)c4-c4cc3ccc4O)[C@H](O)c3ccc(c(Cl)c3)Oc3cc2cc(c3O[C@@H]2O[C@H](CO)[C@@H](O)[C@H](O)[C@H]2O[C@H]2C[C@](C)(N)[C@H](O)[C@H](C)O2)Oc2ccc(cc2Cl)[C@H]1O [VANCOMYCIN] |  |  |  | 0.59 µM (≈ 0.855 µg/mL) |  |  |  |  |  | 1.56 µM (≈ 2.26 µg/mL) | > 100 µM |  | 1.56 µM (≈ 2.26 µg/mL) |  | 0.59 µM (≈ 0.855 µg/mL) | < 1% | 0.3 µM (≈ 0.435 µg/mL) |  | 0.59 µM (≈ 0.855 µg/mL) |  |
